Measured values: ChEMBL document CHEMBL1142002, “Design, synthesis and biological evaluation of novel bicyclic beta-lactams as potential antimalarials” (Bioorg Med Chem Lett, 2005)

What was measured:
Plasmodium falciparum [1] = assay: (§1) In vitro antimalarial activity for chloroquine-sensitive Plasmodium falciparum in schizont maturation assay; type: functional, organism-based
Summary of the method: (§2)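 P. falciparum (lab chloroquine-sensitive strains; resistant field isolate from Jagadalpur patients) in O+ human RBCs, RPMI 1640 + 10% human serum, 37 °C, 5% CO2; sorbitol-synchronized rings at 2% in erythrocytes. Double dilutions, duplicate wells, 24 h. Giemsa smears: mature schizonts counted among 200 asexual parasites; inhibition = (1 − Nt/Nc) × 100.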

Plasmodium falciparum [2] = assay: as §1; type: functional
Summary of the method: (§3)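 Chloroquine-sensitive P. falciparum, sorbitol-synchronized ring stages, cultured in O+ human RBCs in RPMI 1640 with 10% human serum at 37 °C under 5% CO2. Duplicate wells held erythrocytes at 2% ring-stage parasitaemia across double dilutions of compound. After 24 h, Giemsa smears were scored for mature schizonts among 200 asexual parasites. Inhibition was calculated as (1 − Nt/Nc)×100 against medium-only controls.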

Plasmodium falciparum [3] = assay: (§4) In vitro antimalarial activity for chloroquine-resistant Plasmodium falciparum in schizont maturation assay; type: functional; summary of the method: as §2
Plasmodium falciparum [4] = assay: as §4; type: functional, organism-based; summary of the method: as §2
Plasmodium falciparum [5] = assay: In vitro antimalarial activity as schizont maturation against drug-resistant Plasmodium falciparum; type: functional; summary of the method: as §2
Plasmodium falciparum [6] = assay: In vitro antimalarial activity as schizont maturation against drug-sensitive Plasmodium falciparum; type: functional; summary of the method: as §3

Row | SMILES | IC50 (Plasmodium falciparum [1]) | IC90 (Plasmodium falciparum [2]) | IC99 (Plasmodium falciparum [2]) | IC90 (Plasmodium falciparum [3]) | IC99 (Plasmodium falciparum [3]) | IC50 (Plasmodium falciparum [4]) | IC90 (Plasmodium falciparum [5]) | IC90 (Plasmodium falciparum [6])
1 | O=C1NC2CCCC12 (stereo unspecified) | 13.5 µM | 31.9 µM | 42.2 µM | 34.5 µM | 48.7 µM | 12.4 µM | – | –
2 | O=C1C2CC=CC=CC2N1Cc1ccccc1 (stereo unspecified) | 1.8 µM | 2.8 µM | 3.2 µM | 2.9 µM | 3.3 µM | 1.8 µM | – | –
3 | O=C1NC2CCCCCCC12 (stereo unspecified) | 8.1 µM | 33.7 µM | 51.2 µM | 33.9 µM | 54.8 µM | 8.4 µM | – | –
4 | O=C1NC2CC/C=C\CCC12 (stereo unspecified) | 6.8 µM | 25.4 µM | 43.4 µM | 26.1 µM | 48.7 µM | 7.3 µM | – | –
5 | O=C1C2CCCCCCC2N1Cc1ccccc1 (stereo unspecified) | 8.1 µM | 18.8 µM | 25.2 µM | 19.4 µM | 27.4 µM | 7.9 µM | – | –
6 | O=C1C2CCCC2N1Cc1ccccc1 (stereo unspecified) | 6.5 µM | 11.2 µM | 12.3 µM | 12.4 µM | 14.5 µM | 7.4 µM | – | –
7 | O=C1C2CC=CCC2N1Cc1ccccc1 (stereo unspecified) | 1.5 µM | 5.6 µM | 6.1 µM | 6.1 µM | 6.4 µM | 1.6 µM | – | –
8 | O=C1NC2CC=CCC12 (stereo unspecified) | 9.1 µM | 19.3 µM | 23.2 µM | 21.2 µM | 25.3 µM | 8.7 µM | – | –
9 | O=C1NC2C=CC=CCC12 (stereo unspecified) | – | 14.5 µM | 20.1 µM | 15.4 µM | 24.8 µM | 4.6 µM | – | –
10 | O=C1C2CC/C=C\CCC2N1Cc1ccccc1 (stereo unspecified) | 5.4 µM | 10.7 µM | 13.3 µM | 11.4 µM | 14.5 µM | 5.8 µM | – | –
11 | CCN(CC)CCCC(C)Nc1ccnc2cc(Cl)ccc12 (stereo unspecified) [CHLOROQUINE] | – | – | – | – | – | – | 0.5 µM | 0.05 µM
